The text below walks through data of the RNAGym collection of RNA variant scans (doi:10.1126/science.aae0568).

Variants at the floor of the assay were thinned out.

To fix the notation:
B1: tRNA (parent)
chain: GUUCCGUUGGCGUAAUGGUAACGCGUCUCCCUCCUAAGGAGAAGACUGCGGGUUCGAGUCCCGUACGGAACG

The variants in this series derive from B1. The series can be described thus: yeast fitness relative to wild type (ratio to wild type); higher = fitter; tRNA-Arg(CCU), competitive growth, 37 C, YPD. In short, it runs like this:
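Variants of the tRNA-Arg(CCU) gene, chemically synthesised with a 3% per-site mutation rate at 69 sites, were placed at the native genomic locus in Saccharomyces cerevisiae. The pooled strains were competed in YPD at 37°C for 24 hours in six parallel replicates. Gene amplicons from the start population and from each end population were read by 100-nucleotide paired-end sequencing. Darwinian fitness relative to wild type came from changes in genotype frequencies; genotypes needed ≥ 100 starting reads, and estimates < 0.5 were set to 0.5.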
On to C34U A40C A42C G48A C61G G67C G68A, for which the yeast fitness was not above 0.5.

As to C34A G44A G52A C55U, the yeast fitness came to 0.53.

As to A36G A43G A57C A65U, the yeast fitness is not above 0.5.

In the case of U35C C49U, the yeast fitness came out at 0.755.

As to U35C C49A, the yeast fitness amounted to 0.735.

C33U A36U A43C A69C: the yeast fitness was 0.674.

In the case of C33U C61G G68C, the yeast fitness was not above 0.5.

Take C33G C61A: the yeast fitness stood at 0.607.

On to C33G C61U, for which the yeast fitness turned out to be 0.711.

Turning to C33U C34A G50A C62U A70C, the yeast fitness is not above 0.5.

Turning to U35A U47C C61G, the yeast fitness was not above 0.5.

On to U35C G41C, for which the yeast fitness was determined as 0.718.

Regarding C33A G39A A40U C55U C62U, the yeast fitness is not above 0.5.

As for C34G A37C, the yeast fitness came out at 0.554.

Consider C33U A40U G56C, for which the yeast fitness was not above 0.5.

Regarding C33U A45G C49A U53A, the yeast fitness was not above 0.5.

Turning to C33A U47A, the yeast fitness was 0.777.

In the case of U35C C46U G51C G63A, the yeast fitness came out at 0.619.

Regarding C34A U47C G51A, the yeast fitness is 0.53.

For the variant A36C A57C A70G, the yeast fitness is 0.552.

Take C34G A40G G48C G63A C66U: the yeast fitness is 0.605.

C34G C55G: the yeast fitness came out at 0.567.

Take U35C A45C C49G A57U G63A: the yeast fitness was not above 0.5.

C34U C46A C55G: the yeast fitness was determined as 0.672.

For the variant U35G G48C C66U, the yeast fitness was not above 0.5.

In the case of C33A C62U G67A, the yeast fitness was not above 0.5.

C33U G38U: the yeast fitness turned out to be 0.632.

For the variant C33U G38C, the yeast fitness amounted to 0.609.

In the case of C34G A37C C60G A65U, the yeast fitness was not above 0.5.

As to C34A U47A C61A, the yeast fitness is not above 0.5.

Regarding C33G C49G C55U, the yeast fitness is not above 0.5.

On to A36C G48C, for which the yeast fitness was not above 0.5.

In the case of C34G G41C C49U, the yeast fitness was determined as 0.684.

With U32G C33A U47A, the yeast fitness is not above 0.5.

On to C34G C61U A70U, for which the yeast fitness was found to be 0.639.

With C34G C49A, the yeast fitness stood at 0.591.

Take C34G A42C C62G: the yeast fitness is 0.631.

C33U G39C U59C C61A C62U: the yeast fitness is not above 0.5.

For the variant A36C A45C, the yeast fitness worked out at 0.763.

As for C33G C66G A70G, the yeast fitness came to 0.54.

Consider C33G A45C G50C, for which the yeast fitness is not above 0.5.

In the case of C34U G38C U54C, the yeast fitness is not above 0.5.

A36C U54A: the yeast fitness is not above 0.5.

Turning to A36C U54C, the yeast fitness was not above 0.5.

As to A36C U47A G48C, the yeast fitness is not above 0.5.

Consider C34U G41C A69G, for which the yeast fitness was not above 0.5.

With A36G A65U, the yeast fitness was 0.991.

For C34G G52A C62U, the yeast fitness was determined as 0.6.

Turning to A36C C55U C60G, the yeast fitness was found to be 0.781.

For the variant A36G A45C C61U, the yeast fitness is 0.76.

Turning to A36G A37U, the yeast fitness turned out to be 0.718.

Turning to A36G A37G, the yeast fitness came out at 0.816.

Turning to C33A G38C G50A U64C, the yeast fitness is not above 0.5.

For A36G C49U, the yeast fitness turned out to be 1.02.

In the case of U35C G58C, the yeast fitness stood at 0.883.

For the variant C34G U54A, the yeast fitness is 0.563.

As for C34G G50C C62A, the yeast fitness is not above 0.5.

As for C34G G67A, the yeast fitness was determined as 0.596.

As to C34U A42G A65C, the yeast fitness is 0.57.

Take C33G A43C G68A: the yeast fitness is not above 0.5.

On to U35C C55A, for which the yeast fitness is not above 0.5.

Consider A36C U47A G48C U54G A65C, for which the yeast fitness is 0.6.

Take A36C C55U G68C: the yeast fitness was not above 0.5.

A36C A37U A65C: the yeast fitness was determined as 0.534.

With A36C G41A U53C A70C, the yeast fitness came to 0.526.

Take U35G C66U: the yeast fitness turned out to be 0.681.

Take U35C C55A C60U A69U: the yeast fitness was not above 0.5.

On to C34G A37G C62A, for which the yeast fitness was not above 0.5.

For the variant C33U C61A, the yeast fitness amounted to 0.52.

For C34G U54A U59C A65G A70G, the yeast fitness amounted to 0.84.

For the variant A36C C55U, the yeast fitness is 0.675.

On to C33G A42G G52A, for which the yeast fitness was not above 0.5.

As for U35C A40U A42G U47C, the yeast fitness was determined as 0.601.

In the case of C34A G50C, the yeast fitness turned out to be 0.667.

In the case of C34A G50A, the yeast fitness was found to be 0.742.

As for U35C A70C, the yeast fitness was determined as 0.927.

For the variant C33U A36C U64C, the yeast fitness was found to be 0.648.

On to A36G G68C A70G, for which the yeast fitness is not above 0.5.

On to C34U A43G C61A, for which the yeast fitness is not above 0.5.

With C33U C62G A69C, the yeast fitness was found to be 0.595.

Turning to C34G C60G C62U, the yeast fitness stood at 0.65.

Turning to C34U A57C A69C, the yeast fitness was 0.738.

With U35C A37C G68C A70C, the yeast fitness amounted to 0.913.

On to C34G A40G U64C, for which the yeast fitness was 0.578.

For the variant C33U C34U G39C, the yeast fitness was found to be 0.605.

For C33G A40G A42C C66U, the yeast fitness is not above 0.5.

Take U32G U35A A36G A57U: the yeast fitness is not above 0.5.

With U32G G63C, the yeast fitness amounted to 0.571.

With C33G G56C G67C, the yeast fitness is not above 0.5.

As to C34U A40C C62U A65U, the yeast fitness was not above 0.5.

As to A36C C49A U64C, the yeast fitness came to 0.767.

On to U35C A37U A42G G51A, for which the yeast fitness was not above 0.5.

With C34G A37C C62U C66A, the yeast fitness is not above 0.5.

C34U G41C C60A: the yeast fitness was not above 0.5.

With C34U G41C C60U, the yeast fitness is not above 0.5.

For A36C G41A, the yeast fitness was found to be 0.587.

On to C33U A43U C49G G50C C61U U64C C66U, for which the yeast fitness was not above 0.5.

On to C33G G63A, for which the yeast fitness stood at 0.6.

Consider U35C G51A, for which the yeast fitness is 0.731.

Take C33A A37C C61U C62A: the yeast fitness was 0.635.

As to C34G A45U G50C A57C, the yeast fitness was not above 0.5.

With U35A A36U C61U, the yeast fitness is not above 0.5.

Take U32G C33G A70U: the yeast fitness was 0.543.

Regarding A36G G56A G58C, the yeast fitness is 0.694.

On to A36C G48A A57U, for which the yeast fitness was not above 0.5.

Regarding C33A A65G A69C, the yeast fitness is not above 0.5.

For C34A A37U G44A G51A C55A, the yeast fitness was found to be 0.603.

C33U C34G A40G: the yeast fitness was found to be 0.625.

With U35C A45U C49A C66U, the yeast fitness was not above 0.5.

Consider C34U A40G C46A, for which the yeast fitness turned out to be 0.579.

In the case of C33A A40U, the yeast fitness worked out at 0.741.

On to U32G U54A G67C, for which the yeast fitness was not above 0.5.

Take C33U A36C: the yeast fitness was determined as 0.517.

For the variant A36G G48A, the yeast fitness was found to be 0.991.

Consider A36C C66A, for which the yeast fitness was not above 0.5.

In the case of U32G G58A, the yeast fitness turned out to be 0.609.

In the case of U35A A42U A43U, the yeast fitness was not above 0.5.

As to A36C G52C C66U, the yeast fitness was found to be 0.54.

For C34G A37G G38A G50A, the yeast fitness was not above 0.5.

Turning to U35A C49G C66G, the yeast fitness is not above 0.5.

Turning to C33A G39C G41C G44C, the yeast fitness came to 0.549.

For the variant C33G C34G C62U, the yeast fitness is not above 0.5.

As to C34U G38C C55A, the yeast fitness is not above 0.5.

In the case of U35G C46U C62U, the yeast fitness was determined as 0.579.

With C33U A43U C49G G50C C61U C66U, the yeast fitness is not above 0.5.

On to C33U A65C, for which the yeast fitness is 0.664.

Regarding C34G A43U C61G, the yeast fitness came out at 0.614.

For C33G G44A G56A, the yeast fitness is not above 0.5.

Take C34G A43U G48C: the yeast fitness is not above 0.5.

For the variant U35A A37U U47A C62U, the yeast fitness was not above 0.5.

For C33G U47A G67C A69U, the yeast fitness was not above 0.5.

In the case of U35A G44C, the yeast fitness is 0.71.

In the case of C33A A43U C49A, the yeast fitness was 0.591.

As to A36G A37U A69C, the yeast fitness was determined as 0.663.

On to U35G A40G C49G, for which the yeast fitness was not above 0.5.

Regarding C34G G44C, the yeast fitness came to 0.652.

With C33G A37G C49U C60U, the yeast fitness stood at 0.551.

As to A36G A42C U47C, the yeast fitness is 0.687.

Consider C33A G68C, for which the yeast fitness worked out at 0.744.

Regarding C33U A42C A70C, the yeast fitness is 0.671.

On to U35C G44A G48C C55G A69U, for which the yeast fitness was not above 0.5.

As for U35A C49U U64A, the yeast fitness is not above 0.5.

Regarding U35G, the yeast fitness stood at 0.676.

As for U35C, the yeast fitness is 0.817.

For U35A, the yeast fitness was 0.715.

With A36C G63A, the yeast fitness was determined as 0.704.

Regarding U32G G38A C61G A70G, the yeast fitness is not above 0.5.

For A36C A40U, the yeast fitness worked out at 0.604.

A36C G39A A57U: the yeast fitness was not above 0.5.

For the variant C33U C34G, the yeast fitness was 0.648.

For C34G A36U C62A, the yeast fitness is not above 0.5.

Turning to C34U G38C, the yeast fitness was 0.605.

With A36C G48C U54G, the yeast fitness is not above 0.5.

As to A36G A65G A70G, the yeast fitness turned out to be 0.639.

Consider C34U G48A C55U, for which the yeast fitness stood at 0.638.

Take U32G U47A U64A A65C G67A: the yeast fitness turned out to be 0.6.

For the variant C34U G63A, the yeast fitness stood at 0.624.

In the case of C34U A45U, the yeast fitness came to 0.686.

In the case of U35C U54C, the yeast fitness came out at 0.696.

Turning to C33G G41A A42G C46G, the yeast fitness was not above 0.5.

For the variant C34G G38C C66A A70U, the yeast fitness is not above 0.5.

Turning to C34U A36C U53C G67A, the yeast fitness is not above 0.5.

On to A36C A42G, for which the yeast fitness worked out at 0.633.

With U32G G48A A70U, the yeast fitness was 0.553.

Consider C33G U54C C62A G68C, for which the yeast fitness is not above 0.5.

Consider U35C G50A G67A, for which the yeast fitness is not above 0.5.

Take A36G G50A: the yeast fitness amounted to 0.898.
